# Activity calls are given as the source filed them. No cut-off for these calls is given here.
# Columns and labels:
# [1] = target: T1, Adrenergic receptor alpha-2 (Rattus norvegicus) (UniProt P22086+P19328+P22909); experiment: In vitro presynaptic agonist potency at alpha-2 adrenergic receptor in rat or mouse vas deferens relative to clonidine; type: functional, tissue-based
# Summary of the method: (§1)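 Field-stimulated rat or mouse vas deferens under 0.5 g tension, at 0.1 Hz with 3-ms pulses, 30 °C, gassed with 95% O2/5% CO2. Contractions were recorded isometrically. Standard dose-response curves were run before and after each analogue curve. Potency was expressed relative to the standard in the same experiment.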
# [2] = target: T2, Adenosine receptor A2b (Rattus norvegicus) (UniProt P29276); experiment: In vitro presynaptic antagonist potency at alpha-2 adrenergic receptor in rat or mouse vas deferens; IA means inactive; type: functional
# T2 sequence (whole entry): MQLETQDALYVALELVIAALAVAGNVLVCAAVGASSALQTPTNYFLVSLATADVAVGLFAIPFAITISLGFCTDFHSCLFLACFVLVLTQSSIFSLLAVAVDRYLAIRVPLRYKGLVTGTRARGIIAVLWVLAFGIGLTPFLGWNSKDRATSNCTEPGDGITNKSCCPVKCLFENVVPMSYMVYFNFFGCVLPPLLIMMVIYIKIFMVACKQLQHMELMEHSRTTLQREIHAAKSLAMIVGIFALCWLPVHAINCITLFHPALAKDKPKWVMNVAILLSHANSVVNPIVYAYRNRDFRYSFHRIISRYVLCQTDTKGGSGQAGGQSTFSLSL
# Summary of the method: (§2)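 Prostatic half of vas deferens from male Sprague–Dawley rats (200–250 g; Krebs, 30 °C, 95% O2/5% CO2, 0.1 Hz, 3-ms, 40 V) or from mice (magnesium-free Krebs, 100–140 V). Tension 0.5 g; isometric twitch recording. […] The concentration giving 50% reversal of the inhibition was compared with standard 5 in the same tissue.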
# [3] = tested on: Alpha-1 adrenergic receptor (Rattus norvegicus); experiment: In vitro postsynaptic agonist potency at alpha-1 adrenergic receptor in rat anococcygeus.
# [4] = target: T3, Adrenergic receptor alpha-1 (Rattus norvegicus) (UniProt P15823+P23944+P43140); experiment: In vitro postsynaptic antagonist potency at alpha-1 adrenergic receptor in rat anococcygeus.; type: functional
# [5] = target: T3, Adrenergic receptor alpha-1 (Rattus norvegicus); experiment: In vitro postsynaptic antagonist potency at alpha-1 adrenergic receptor in rat anococcygeus relative to compound 5 (RX781094); IA means compound is inactive.; type: functional
# [6] = tested on: Alpha-2 adrenergic receptor (Rattus norvegicus); experiment: In vitro presynaptic antagonist potency at alpha-2 adrenergic receptor in rat or mouse vas deferens; IA means compound is inactive.
# [7] = tested on: Alpha-2 adrenergic receptor (Rattus norvegicus); experiment: In vitro presynaptic agonist potency at alpha-2 adrenergic receptor in rat or mouse vas deferens relative to clonidine; Inactive
# [8] = target: T3, Adrenergic receptor alpha-1 (Rattus norvegicus); experiment: In vitro postsynaptic agonist potency at alpha-1 adrenergic receptor in rat anococcygeus muscle relative to phenylephrine; IA means inactive.; type: functional, tissue-based
# Summary of the method: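 Rat anococcygeus muscle (male Sprague–Dawley rats, 200–250 g) suspended at 0.5 g initial tension in a 50-mL organ bath. […] Standard dose-response curves were run before and after the analogue's curve.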
# [9] = target: T3, Adrenergic receptor alpha-1 (Rattus norvegicus); experiment: In vitro postsynaptic agonist potency at alpha-1 adrenergic receptor in rat anococcygeus muscle relative to phenylephrine; type: functional, tissue-based
# [10] = tested on: Alpha-2 adrenergic receptor (Rattus norvegicus); experiment: In vitro presynaptic agonist potency at alpha-2 adrenergic receptor in rat or mouse vas deferens relative to clonidine; IA means inactive
# [11] = target: T3, Adrenergic receptor alpha-1 (Rattus norvegicus); experiment: In vitro postsynaptic antagonist potency at alpha-1 adrenergic receptor in rat anococcygeus relative to compound 5 (RX781094); type: functional
# [12] = target: T3, Adrenergic receptor alpha-1 (Rattus norvegicus); experiment: Ratio of presynaptic antagonist potency to postsynaptic antagonist potency; type: functional
# [13] = target: Adrenergic receptor alpha-2 (Homo sapiens) (UniProt P08913+P18825+P18089); experiment: In vitro presynaptic antagonist potency at Alpha-2 adrenergic receptor in rat or mouse vas deferens relative to compound 5 (RX781094); type: functional, tissue-based; summary of the method: as §2
# [14] = target: T1, Adrenergic receptor alpha-2 (Rattus norvegicus); experiment: In vitro presynaptic agonist potency at alpha-2 adrenergic receptor in rat or mouse vas deferens relative to clonidine; IA means inactive; type: functional, tissue-based
# Summary of the method: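 Field-stimulated rat or mouse vas deferens (Krebs, 30 °C, 95% O2/5% CO2, 3-ms pulses at 0.1 Hz) with isometric twitch recording. […] Standard dose-response curves were run before and after the analogue's curve.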
# [15] = target: T3, Adrenergic receptor alpha-1 (Rattus norvegicus); experiment: In vitro postsynaptic antagonist potency at alpha-1 adrenergic receptor in rat anococcygeus relative to compound 5 (RX781094); AG means compound is agonist.; type: functional; details: filed as agonist
# [16] = target: T2, Adenosine receptor A2b (Rattus norvegicus); experiment: In vitro presynaptic agonist potency at Alpha-2 adrenergic receptor in rat or mouse vas deferens relative to clonidine; type: functional, tissue-based; summary of the method: as §1
# [17] = In vitro antagonism at Alpha-2 adrenergic receptor in rat or mouse vas deferens relative to RX781094.; type: functional; summary of the method: as §2
# [18] = tested on: Alpha-2 adrenergic receptor (Rattus norvegicus); experiment: In vitro presynaptic agonist potency at Alpha-2 adrenergic receptor in rat or mouse vas deferens relative to clonidine; IA means inactive
# [19] = target: T2, Adenosine receptor A2b (Rattus norvegicus); experiment: In vitro presynaptic agonist potency at Alpha-2 adrenergic receptor in rat or mouse vas deferens relative to clonidine; IA means inactive; type: functional, tissue-based; summary of the method: as §1
# [20] = target: T3, Adrenergic receptor alpha-1 (Rattus norvegicus); experiment: In vitro postsynaptic antagonist potency at alpha-1 adrenergic receptor in rat anococcygeus. Taken as standard; type: functional
# T3 sequence (P15823 whole entry, looked up): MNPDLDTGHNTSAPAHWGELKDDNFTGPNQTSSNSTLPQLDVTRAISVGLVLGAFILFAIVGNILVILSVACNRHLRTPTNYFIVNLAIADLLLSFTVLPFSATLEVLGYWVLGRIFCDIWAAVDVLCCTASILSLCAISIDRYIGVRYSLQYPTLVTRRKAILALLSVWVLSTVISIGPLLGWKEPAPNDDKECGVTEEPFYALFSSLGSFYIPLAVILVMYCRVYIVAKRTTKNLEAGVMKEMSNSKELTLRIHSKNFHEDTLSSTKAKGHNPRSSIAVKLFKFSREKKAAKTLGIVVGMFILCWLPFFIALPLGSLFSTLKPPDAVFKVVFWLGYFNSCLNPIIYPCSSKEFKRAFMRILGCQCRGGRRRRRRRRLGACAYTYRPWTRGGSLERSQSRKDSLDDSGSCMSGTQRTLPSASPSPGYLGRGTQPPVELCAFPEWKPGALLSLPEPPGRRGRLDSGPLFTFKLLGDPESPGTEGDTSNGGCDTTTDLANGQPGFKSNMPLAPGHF
# T3 sequence (P23944 whole entry, looked up): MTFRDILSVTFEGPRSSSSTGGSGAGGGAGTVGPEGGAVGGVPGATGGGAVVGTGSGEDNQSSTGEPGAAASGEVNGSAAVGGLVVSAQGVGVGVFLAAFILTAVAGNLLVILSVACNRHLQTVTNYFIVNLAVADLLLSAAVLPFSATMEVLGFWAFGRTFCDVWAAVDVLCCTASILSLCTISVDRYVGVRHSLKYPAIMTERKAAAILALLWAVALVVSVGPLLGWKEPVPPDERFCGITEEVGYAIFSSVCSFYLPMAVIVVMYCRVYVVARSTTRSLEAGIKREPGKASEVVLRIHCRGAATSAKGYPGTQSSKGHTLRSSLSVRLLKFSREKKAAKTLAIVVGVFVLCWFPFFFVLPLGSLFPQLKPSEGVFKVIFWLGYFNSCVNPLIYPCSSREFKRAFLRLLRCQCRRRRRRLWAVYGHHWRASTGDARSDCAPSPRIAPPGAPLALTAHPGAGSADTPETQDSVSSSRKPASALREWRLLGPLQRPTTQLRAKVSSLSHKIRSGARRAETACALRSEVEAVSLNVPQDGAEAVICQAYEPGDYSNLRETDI
# T3 sequence (P43140 whole entry, looked up): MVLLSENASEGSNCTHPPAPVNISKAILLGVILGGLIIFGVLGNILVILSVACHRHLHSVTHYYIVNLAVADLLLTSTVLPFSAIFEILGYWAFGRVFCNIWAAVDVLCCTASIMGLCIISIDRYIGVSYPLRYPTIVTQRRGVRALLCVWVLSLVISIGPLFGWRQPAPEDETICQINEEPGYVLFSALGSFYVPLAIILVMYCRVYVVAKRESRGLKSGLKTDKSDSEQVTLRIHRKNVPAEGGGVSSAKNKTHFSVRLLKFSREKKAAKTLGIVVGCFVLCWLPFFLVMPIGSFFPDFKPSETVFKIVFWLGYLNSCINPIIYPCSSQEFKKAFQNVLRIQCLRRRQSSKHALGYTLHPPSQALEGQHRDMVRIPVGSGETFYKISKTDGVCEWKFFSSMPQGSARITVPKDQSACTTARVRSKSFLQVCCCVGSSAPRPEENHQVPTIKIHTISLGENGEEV
# T1 sequence (P19328 whole entry, looked up): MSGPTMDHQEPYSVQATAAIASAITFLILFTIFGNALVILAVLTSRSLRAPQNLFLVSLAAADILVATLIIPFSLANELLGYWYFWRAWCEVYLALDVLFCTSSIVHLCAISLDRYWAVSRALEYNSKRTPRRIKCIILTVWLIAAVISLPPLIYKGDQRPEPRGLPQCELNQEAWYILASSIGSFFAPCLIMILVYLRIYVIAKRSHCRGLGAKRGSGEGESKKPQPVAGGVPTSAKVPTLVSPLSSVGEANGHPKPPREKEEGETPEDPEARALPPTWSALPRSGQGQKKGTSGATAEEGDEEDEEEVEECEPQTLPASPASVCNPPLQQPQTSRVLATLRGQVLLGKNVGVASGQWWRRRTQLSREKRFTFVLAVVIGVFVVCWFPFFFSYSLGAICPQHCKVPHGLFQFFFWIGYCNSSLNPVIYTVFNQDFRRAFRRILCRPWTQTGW
# T1 sequence (P22086 whole entry, looked up): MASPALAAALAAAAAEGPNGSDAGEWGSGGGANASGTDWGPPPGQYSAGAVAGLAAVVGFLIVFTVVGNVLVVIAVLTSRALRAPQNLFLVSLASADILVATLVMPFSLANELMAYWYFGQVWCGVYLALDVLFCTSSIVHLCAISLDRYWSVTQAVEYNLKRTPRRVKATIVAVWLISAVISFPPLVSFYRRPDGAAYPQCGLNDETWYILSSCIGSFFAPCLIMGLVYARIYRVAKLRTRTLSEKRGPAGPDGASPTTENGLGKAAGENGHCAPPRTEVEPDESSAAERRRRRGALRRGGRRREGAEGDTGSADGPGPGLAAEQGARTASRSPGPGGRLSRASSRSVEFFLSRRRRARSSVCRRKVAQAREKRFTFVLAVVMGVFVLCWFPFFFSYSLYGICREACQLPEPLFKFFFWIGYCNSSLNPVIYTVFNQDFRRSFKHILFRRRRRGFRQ
# T1 sequence (P22909 whole entry, looked up): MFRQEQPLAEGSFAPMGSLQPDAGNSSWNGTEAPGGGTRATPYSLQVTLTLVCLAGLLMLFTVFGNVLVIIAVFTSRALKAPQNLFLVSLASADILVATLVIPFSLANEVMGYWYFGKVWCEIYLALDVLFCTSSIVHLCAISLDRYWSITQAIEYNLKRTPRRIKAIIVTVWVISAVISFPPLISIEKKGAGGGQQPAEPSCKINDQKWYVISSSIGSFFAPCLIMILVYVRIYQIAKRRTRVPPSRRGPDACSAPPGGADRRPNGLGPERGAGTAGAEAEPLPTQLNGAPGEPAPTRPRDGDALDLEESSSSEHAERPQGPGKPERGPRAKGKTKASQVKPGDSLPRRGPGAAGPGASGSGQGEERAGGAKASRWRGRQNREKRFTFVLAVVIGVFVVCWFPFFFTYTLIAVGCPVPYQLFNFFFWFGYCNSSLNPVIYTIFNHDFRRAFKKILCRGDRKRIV
Antagonist potency [5],Agonist potency [8],Agonist potency [14],Structure (SMILES),Agonist potency [1],Agonist potency [9],Antagonist potency [11],other results
–,–,–,Oc1cc2c(cc1O)OC(C1=NCCN1)CO2 (stereo unspecified),0.0006,–,–,Antagonist potency [2]: inactive; Agonist potency [3]: 0.018; Antagonist potency [4]: > 6
inactive,inactive,–,Nc1nc(N)nc(C2COc3ccccc3O2)n1 (stereo unspecified),–,–,–,Antagonist potency [6]: inactive; Agonist potency [7]: inactive
–,–,inactive,NC(=NO)C1COc2ccccc2O1 (stereo unspecified),–,–,–,Antagonist potency [4]: 0.01
–,–,–,Cc1cccc2c1OCC(C1=NCCN1)O2 (stereo unspecified),–,1,–,Antagonist potency [15]: Agonist; Agonist potency [16]: 0.1; Antagonist potency [17]: 0.13
–,–,–,Brc1cc2c(cc1Br)OC(C1=NCCN1)CO2 (stereo unspecified),–,0.02,0.1,Antagonist potency [17]: 0.001; Selectivity [12]: 0.01; Agonist potency [18]: inactive
–,–,–,CC(C)c1cccc2c1OCC(C1=NCCN1)O2 (stereo unspecified),0.1,0.5,1,Antagonist potency [19]: inactive
inactive,inactive,inactive,N=C(NN1CCOCC1)C1COc2ccccc2O1 (stereo unspecified),–,–,–,Antagonist potency [6]: inactive
–,inactive,–,N/C(=N\CC(=O)O)C1COc2ccccc2O1 (stereo unspecified),–,–,< 0.023,Antagonist potency [17]: <0.0003; Agonist potency [18]: inactive
inactive,inactive,inactive,c1ccc2c(c1)OCC(C1=NCCS1)O2 (stereo unspecified),–,–,–,Antagonist potency [6]: inactive
inactive,inactive,–,Nc1noc(C2COc3ccccc3O2)n1 (stereo unspecified),0.0001,–,–,Antagonist potency [10]: inactive

Structure (SMILES),Antagonist potency [5],Agonist potency [8],Agonist potency [14],Agonist potency [1],Agonist potency [9],Antagonist potency [11],other results
COc1ccccc1OCC1=NCCN1,inactive,–,–,0.001,10,–,Antagonist potency [10]: inactive
COc1cc2c(cc1OC)OC(C1=NCCN1)CO2 (stereo unspecified),–,inactive,–,–,–,0.05,Agonist potency [7]: inactive; Selectivity [12]: 0.3; Antagonist potency [13]: 0.015
c1ccc2c(c1)OCC(C1=NCCN1)O2 (stereo unspecified),–,inactive,inactive,–,–,–,Antagonist potency [20]: 1
